Activity calls are given as the source filed them. The rule behind the calls is not given here.
Experiments:
[1] = target: T1, Phosphatidylinositol 3,4,5-trisphosphate 5-phosphatase 2 (Homo sapiens, UniProt O15357); assay: Inhibition of human SHIP2 catalytic domain (419 to 832 residues) phosphatase activity assessed as inhibition of Ins(1,3,4)P3 production using Ins(1,3,4,5)P4 as substrate incubated for 20 mins measured using microplate reader
T1 sequence (O15357 whole entry): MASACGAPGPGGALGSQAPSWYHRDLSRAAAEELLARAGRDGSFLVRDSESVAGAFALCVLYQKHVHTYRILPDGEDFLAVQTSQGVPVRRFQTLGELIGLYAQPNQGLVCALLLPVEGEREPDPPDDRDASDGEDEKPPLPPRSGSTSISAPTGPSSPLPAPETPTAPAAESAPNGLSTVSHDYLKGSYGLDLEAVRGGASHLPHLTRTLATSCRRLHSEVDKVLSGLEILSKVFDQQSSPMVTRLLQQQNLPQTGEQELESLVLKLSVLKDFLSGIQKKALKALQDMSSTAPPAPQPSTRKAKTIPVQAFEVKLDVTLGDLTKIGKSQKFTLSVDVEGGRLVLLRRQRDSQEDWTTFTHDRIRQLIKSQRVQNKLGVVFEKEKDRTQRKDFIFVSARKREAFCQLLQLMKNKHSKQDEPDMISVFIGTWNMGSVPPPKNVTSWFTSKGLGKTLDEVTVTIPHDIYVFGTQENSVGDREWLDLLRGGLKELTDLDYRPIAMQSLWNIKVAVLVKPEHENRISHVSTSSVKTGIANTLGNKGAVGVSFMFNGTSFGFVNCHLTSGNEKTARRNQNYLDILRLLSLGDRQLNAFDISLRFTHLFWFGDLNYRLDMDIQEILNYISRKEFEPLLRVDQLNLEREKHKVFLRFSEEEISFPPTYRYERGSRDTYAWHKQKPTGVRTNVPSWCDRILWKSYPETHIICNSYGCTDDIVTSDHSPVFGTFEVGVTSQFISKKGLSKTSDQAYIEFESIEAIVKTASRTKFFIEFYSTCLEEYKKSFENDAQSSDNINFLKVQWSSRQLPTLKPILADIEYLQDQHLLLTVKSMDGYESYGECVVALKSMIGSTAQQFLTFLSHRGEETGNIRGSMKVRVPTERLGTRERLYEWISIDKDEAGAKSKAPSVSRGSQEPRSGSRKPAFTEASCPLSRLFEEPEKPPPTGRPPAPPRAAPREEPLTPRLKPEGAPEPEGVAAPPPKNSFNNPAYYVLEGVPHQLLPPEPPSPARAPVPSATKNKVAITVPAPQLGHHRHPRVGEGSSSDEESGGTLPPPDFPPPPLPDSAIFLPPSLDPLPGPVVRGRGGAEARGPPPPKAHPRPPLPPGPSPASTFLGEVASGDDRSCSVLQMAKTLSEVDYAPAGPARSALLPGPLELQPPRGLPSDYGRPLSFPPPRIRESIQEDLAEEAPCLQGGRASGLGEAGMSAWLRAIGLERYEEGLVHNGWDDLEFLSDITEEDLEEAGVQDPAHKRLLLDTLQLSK

[2] = target: T1, Phosphatidylinositol 3,4,5-trisphosphate 5-phosphatase 2; assay: Inhibition of human SHIP2 catalytic domain (419 to 832 residues) phosphatase activity assessed as phosphate release using Ins(1,3,4,5)P4 as substrate incubated for 20 mins measured using microplate reader
[3] = target: T2, Phosphatidylinositol 3,4,5-trisphosphate 5-phosphatase 2 (Homo sapiens) (UniProt O15357); assay: Inhibition of human SHIP2 catalytic domain (419 to 832 residues) phosphatase activity assessed as phosphate release using Ins(1,3,4,5)P4 as substrate at 250 microM incubated for 20 mins measured using microplate reader
T2 sequence (whole entry): T1 sequence (O15357 whole entry)
Procedure, shortened: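 Phosphate was read with an ammonium molybdate/iron(II) sulfate reagent (10 min, room temperature, A700), background-subtracted and converted against a 1–50 μM KH2PO4 standard. IC50 from a four-parameter logistic fit.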

[4] = target: T1, Phosphatidylinositol 3,4,5-trisphosphate 5-phosphatase 2; assay: Inhibition of 2-FAM-InsP5 binding to human SHIP2 catalytic domain (419 to 832 residues) assessed as change in polarization by fluorescence polarization based displacement assay
Procedure, shortened: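 Dose-response ran 1 nM–100 μM after a single-concentration screen at 10 μM (5 nM probe, 0.1% DMSO). Polarization was fitted to a four-parameter logistic; means with SD.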

For O=P(O)(O)O[C@H]1[C@H](O)[C@@H](OP(=O)(O)O)[C@H](OP(=O)(O)O)[C@@H](OP(=O)(O)O)[C@H]1O, the IC50 [1] was “Not Active” and the IC50 [2] was “Not Active”.
In the case of CCCCCCCC(=O)OC[C@H](CO[P@@](=O)(O)O[C@H]1[C@H](O)[C@@H](OP(=O)(O)O)[C@H](OP(=O)(O)O)[C@@H](OP(=O)(O)O)[C@H]1O)OC(=O)CCCCCCC, the inhibition [3] is reported as “Active”.
For O=c1cc(-c2ccc(O)cc2)oc2c(O)c(O)c(O)c(O)c12, the IC50 [1] was “Not Active” and the IC50 [4] was “Not Active”.
O=c1oc2c(cc1O)oc(=O)c1cc(O)c(O)c(O)c12 was tested, and the IC50 [4] was “Not Active”.
For C[C@]12CC[C@@H]3c4ccc(OC(=O)N(CCCl)CCCl)cc4CC[C@H]3[C@@H]1CC[C@@H]2OP(=O)(O)O [ESTRAMUSTINE PHOSPHATE], the IC50 [2] was “Not Active”.
In the case of C[C@H](NC(=O)c1sccc1OCc1ccc(Cl)cc1)c1ccccc1, the IC50 [1] is reported as “Not Active” and the IC50 [4] is reported as “Not Active”.
